From ChEMBL document CHEMBL2029228, “Antimalarial activity of 9a-N substituted 15-membered azalides with improved in vitro and in vivo activity over azithromycin” (J Med Chem, 2012)
Calls of active or inactive are those of the source. The rule behind the calls is not given here.

How the values were obtained:
[1] = tested on: Plasmodium berghei; test: Antimalarial activity against Plasmodium berghei KBG173 infected in mouse assessed as decrease in parasitemia at 5 mg/kg, ip BID administered on day 3, 4 and 5 post infection measured on day 31 relative to control; assay type: functional, organism-based; parameters: dose 5 mg/kg
Procedure, shortened: (§1)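 Male mice (24–30 g) inoculated intraperitoneally with 5 × 10⁶ P. berghei KBG-173-infected erythrocytes; parasitemia about 1.0–3.7% by day 3. Dosing twice daily on days 3–5 postinfection. Blood smears negative on day 31 counted as cured, scored as cured/total mice (5 per dose). Mice losing ≥20% body weight sacrificed.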

[2] = tested on: Plasmodium berghei; test: Antimalarial activity against Plasmodium berghei KBG173 infected in mouse assessed as decrease in parasitemia at 2.5 mg/kg, ip BID administered on day 3, 4 and 5 post infection measured on day 31 relative to control; assay type: functional, organism-based; parameters: dose 2.5 mg/kg; procedure, shortened: as §1
[3] = tested on: Plasmodium berghei; test: Antimalarial activity against Plasmodium berghei KBG173 infected in mouse assessed as decrease in parasitemia at 1.25 mg/kg, iv BID administered on day 3, 4 and 5 post infection measured on day 31 relative to control; assay type: functional, organism-based; parameters: dose 1.25 mg/kg; procedure, shortened: as §1
[4] = tested on: Plasmodium berghei; test: Antimalarial activity against Plasmodium berghei KBG173 infected in mouse assessed as decrease in parasitemia at 1.25 mg/kg, ip BID administered on day 3, 4 and 5 post infection measured on day 31 relative to control; assay type: functional, organism-based; parameters: dose 1.25 mg/kg; procedure, shortened: as §1
[5] = tested on: Plasmodium berghei; test: Antimalarial activity against Plasmodium berghei KBG173 infected in mouse assessed as decrease in parasitemia at 2.5 mg/kg, iv BID administered on day 3, 4 and 5 post infection measured on day 31 relative to control; assay type: functional, organism-based; parameters: dose 2.5 mg/kg; procedure, shortened: as §1
[6] = tested on: Plasmodium berghei; test: Antimalarial activity against Plasmodium berghei KBG173 infected in mouse assessed as decrease in parasitemia at 5 mg/kg, iv BID administered on day 3, 4 and 5 post infection measured on day 31 relative to control; assay type: functional, organism-based; parameters: dose 5 mg/kg; procedure, shortened: as §1
[7] = tested on: Plasmodium berghei; test: Antimalarial activity against Plasmodium berghei KBG173 infected in mouse assessed as mouse survival time at 5 mg/kg, iv BID administered on day 3, 4 and 5 post infection; assay type: functional
Procedure, shortened: (§2)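 Male mice (24−30 g) inoculated intraperitoneally with 5 × 10⁶ P. berghei KBG-173-infected erythrocytes; parasitemia 1.0–3.7% by day 3. IV dosing twice daily on days 3, 4 and 5 post-infection. Read-out is the survival time of the last animal alive. Mice blood-smear negative on day 31 counted as cured; mice losing ≥20% body weight sacrificed.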

[8] = tested on: Plasmodium berghei; test: Antimalarial activity against Plasmodium berghei KBG173 infected in mouse assessed as cured mouse at 15 mg/kg, iv BID administered on day 3, 4 and 5 post infection measured up to day 31; assay type: functional, organism-based; parameters: dose 15 mg/kg; procedure, shortened: as §1
[9] = tested on: Plasmodium berghei; test: Antimalarial activity against Plasmodium berghei KBG173 infected in mouse assessed as cured mouse at 5 mg/kg, iv BID administered on day 3, 4 and 5 post infection measured up to day 31; assay type: functional, organism-based; parameters: dose 5 mg/kg; procedure, shortened: as §1
[10] = Oral bioavailability in CD1 mouse at 25 mg/kg; assay type: ADME, organism-based; conditions: in vivo
Procedure, shortened: (§3)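 Male CD-1 mice (N = 3 per route) dosed IV at 5 mg/kg or orally at 25 mg/kg while fasted, mostly in saline (2.5 mg/mL). Tail-vein blood taken up to 24 h, cardiac puncture at 30 h. Samples hemolyzed, protein-precipitated with acetonitrile plus internal standard, analysed by positive ESI LC-MS/MS.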

[11] = tested on: Mus musculus; test: Unbound clearance in CD1 mouse at 5 mg/kg, iv; assay type: ADME, organism-based; parameters: dose 5 mg/kg, route intravenous; conditions: in vivo
Procedure, shortened: (§4)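 Fraction unbound measured in mouse plasma by ultrafiltration at 1 μg/mL. Unbound clearance = blood clearance/fu, assuming blood/plasma ratio of 1. Blood clearance comes from male CD-1 mice dosed IV at 5 mg/kg, with tail-vein sampling up to 24 h and LC-MS/MS analysis.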

[12] = Clearance at steady state in CD1 mouse at 5 mg/kg, iv; assay type: ADME, organism-based; parameters: dose 5 mg/kg, route intravenous; conditions: in vivo, read-out: CLss; procedure, shortened: as §3
[13] = tested on: Plasmodium berghei; test: Antimalarial activity against Plasmodium berghei KBG173 infected in mouse assessed as decrease in parasitemia at 10 mg/kg, iv BID administered on day 3, 4 and 5 post infection measured on day 31 relative to control; assay type: functional, organism-based; parameters: dose 10 mg/kg; procedure, shortened: as §1
[14] = tested on: Plasmodium berghei; test: Antimalarial activity against Plasmodium berghei KBG173 infected in mouse assessed as mouse survival time at 15 mg/kg, iv BID administered on day 3, 4 and 5 post infection; assay type: functional; procedure, shortened: as §2
[15] = tested on: HepG2; test: Cytotoxicity against human HepG2 cells after 24 hrs by MTS assay; assay type: cell-based; conditions: HepG2, 24 h
Procedure, shortened: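 HepG2 cells kept in RPMI 1640 with 10% FBS plus antibiotics at 37 °C, 5% CO₂. 50 000 cells per well exposed to 10 two-fold serial dilutions for 24 h. MTS reagent then added for 2 h more, absorbance read at 490 nm, IC50 derived.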

[16] = Volume of distribution at steady state in CD1 mouse at 5 mg/kg, iv; assay type: ADME, organism-based; parameters: dose 5 mg/kg, route intravenous; conditions: in vivo, read-out: Vdss; procedure, shortened: as §3
[17] = Fraction unbound in CD1 mouse plasma at 5 mg/kg, iv; assay type: ADME, organism-based; parameters: dose 5 mg/kg, route intravenous; procedure, shortened: as §4
[18] = tested on: Mus musculus; test: (§5) Half life in CD1 mouse at 5 mg/kg, iv; assay type: ADME, organism-based; parameters: dose 5 mg/kg, route intravenous; conditions: mouse, in vivo; procedure, shortened: as §3
[19] = Plasma protein binding in mouse at 1 ug/ml after 30 mins; assay type: ADME, cell-free; conditions: read-out: PPB (converted)
Procedure, shortened: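 Ultrafiltration on mouse plasma preincubated 15 min at 37 °C, compound spiked to 1 μg/mL final. Aliquots taken at 0 and 15 min, remainder spun through a 10 kDa filter for 30 min at 37 °C, 2850 g. Filtrate deproteinized and analysed by LC-MS/MS.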

[20] = tested on: Liver microsomes; test: Intrinsic clearance in human liver microsomes assessed per gram of liver at 1 uM after 60 mins at pH 7.4 by LC-MS/MS analysis; assay type: ADME, Microsome; conditions: pH 7.4, 1 h
Procedure, shortened: (§6)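 Liver microsomes (0.5 mg protein/mL) in 50 mM potassium phosphate pH 7.4 with 1.0 μM compound at 37 °C for 60 min. Reaction started with NADP/glucose-6-phosphate/MgCl₂/G6PDH cofactor mix; solvent 1% final. LC-MS/MS read-out. CLi from first-order elimination constant by nonlinear regression, corrected for incubation volume, assuming 52.5 mg microsomal protein/g liver.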

[21] = tested on: Plasmodium falciparum; test: Antimalarial activity against mefloquine-resistant Plasmodium falciparum TM91C235 assessed as [3H]hypoxanthine incorporation after 48 hrs; assay type: functional, organism-based
Procedure, shortened: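 Tritiated hypoxanthine incorporation assay (Desjardins method, Milhous modification) with 48 h drug exposure. Uses P. falciparum clone TM91C235 (Southeast Asian, mefloquine-resistant). Compounds 2-fold diluted over 11 concentrations. IC50 derived by nonlinear logistic dose-response fitting, averaged where multiple runs were done.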

[22] = as §5; assay type: ADME, organism-based; parameters: dose 5 mg/kg, route intravenous; conditions: CD1, mouse, in vivo; procedure, shortened: as §3
[23] = tested on: Plasmodium berghei; test: Antimalarial activity against Plasmodium berghei KBG173 infected in mouse assessed as increase in mouse survival time at 5 mg/kg, iv BID administered on day 3, 4 and 5 post infection relative to azithromycin; assay type: functional; procedure, shortened: as §2
[24] = tested on: Plasmodium berghei; test: Antimalarial activity against Plasmodium berghei KBG173 infected in mouse assessed as decrease in parasitemia at 10 mg/kg, ip BID administered on day 3, 4 and 5 post infection measured on day 31 relative to control; assay type: functional, organism-based; parameters: dose 10 mg/kg; procedure, shortened: as §1
[25] = tested on: Plasmodium berghei; test: Antimalarial activity against Plasmodium berghei KBG173 infected in mouse assessed as decrease in parasitemia at 15 mg/kg, iv BID administered on day 3, 4 and 5 post infection measured on day 31 relative to control; assay type: functional, organism-based; parameters: dose 15 mg/kg; procedure, shortened: as §1
[26] = tested on: Plasmodium berghei; test: Antimalarial activity against Plasmodium berghei KBG173 infected in mouse assessed as decrease in parasitemia at 20 mg/kg, iv BID administered on day 3, 4 and 5 post infection measured on day 31 relative to control; assay type: functional, organism-based; parameters: dose 20 mg/kg; procedure, shortened: as §1
[27] = tested on: Plasmodium berghei; test: Antimalarial activity against Plasmodium berghei KBG173 infected in mouse assessed as decrease in parasitemia at 20 mg/kg, ip BID administered on day 3, 4 and 5 post infection measured on day 31 relative to control; assay type: functional, organism-based; parameters: dose 20 mg/kg; procedure, shortened: as §1
[28] = tested on: Liver; test: Intrinsic clearance in mouse liver microsomes assessed per gram of liver at 1 uM after 60 mins at pH 7.4 by LC-MS/MS analysis; assay type: ADME, Microsome; conditions: pH 7.4, 1 h; procedure, shortened: as §6
[29] = tested on: Liver microsomes; test: Intrinsic clearance in rat liver microsomes assessed per gram of liver at 1 uM after 60 mins at pH 7.4 by LC-MS/MS analysis; assay type: ADME, Microsome; conditions: pH 7.4, 1 h; procedure, shortened: as §6

SMILES	Activity [9]	bioavailability [10]	CL free [11]	clearance [12]	IC50 [15]	Vd [16]	fraction unbound [17]	fraction unbound at 0.5 h, 1 ug/ml [19]	CLint [20]	IC50 [21]	half-life [22]	Survival [23]	further results
CCN(CC)CCCC(C)Nc1ccnc2cc(Cl)ccc12 (configuration not stated)	–	–	–	–	–	–	–	–	–	–	–	–	Activity [1]: inactive; Activity [2]: inactive; Activity [3]: inactive; Activity [4]: inactive; Activity [5]: inactive; Activity [6]: inactive
CC[C@H]1OC(=O)[C@H](C)[C@@H](O[C@H]2C[C@@](C)(OC)[C@@H](O)[C@H](C)O2)[C@H](C)[C@@H](O[C@@H]2O[C@H](C)C[C@H](N(C)C)[C@H]2O)[C@](C)(O)C[C@@H](C)CN(C)[C@H](C)[C@@H](O)[C@]1(C)O [AZITHROMYCIN]	inactive	72%	23.2 mL/min/kg	16 mL/min/kg	> 50000 nM	8.8 L/kg	0.69	–	–	–	–	–	Survival [7]: 17 days; Activity [8]: inactive; Activity [13]: inactive; Survival [14]: 19 days; t1/2 [18]: 8.3 h
CC[C@H]1OC(=O)[C@H](C)[C@@H](O[C@H]2C[C@@](C)(OC)[C@@H](O)[C@H](C)O2)[C@H](C)[C@@H](O[C@@H]2O[C@H](C)C[C@H](N(C)C)[C@H]2O)[C@](C)(O)C[C@@H](C)CN(CCC(=O)N[C@H](C)c2cccc3ccccc23)[C@H](C)[C@@H](O)[C@]1(C)O	–	23.6%	81 mL/min/kg	10.5 mL/min/kg	> 30000 nM	7.8 L/kg	0.13	0.13	1.8 mL/min/g	95 nM	16.5 h	-9 days	–
CC[C@H]1OC(=O)[C@H](C)[C@@H](O[C@H]2C[C@@](C)(OC)[C@@H](O)[C@H](C)O2)[C@H](C)[C@@H](O[C@@H]2O[C@H](C)C[C@H](N(C)C)[C@H]2O)[C@](C)(O)C[C@@H](C)CN(CCCNc2ccnc3cc(Cl)ccc23)[C@H](C)[C@@H](O)[C@]1(C)O	inactive	–	–	–	–	–	–	–	–	–	–	–	Activity [24]: inactive; Activity [25]: Active; Activity [26]: Active; Activity [27]: Active
CC[C@H]1OC(=O)[C@H](C)[C@@H](O[C@H]2C[C@@](C)(OC)[C@@H](O)[C@H](C)O2)[C@H](C)[C@@H](O[C@@H]2O[C@H](C)C[C@H](N(C)C)[C@H]2O)[C@](C)(O)C[C@@H](C)CN(CCCNCc2ccnc3ccccc23)[C@H](C)[C@@H](O)[C@]1(C)O	–	19.5%	18 mL/min/kg	10.2 mL/min/kg	> 50000 nM	4.9 L/kg	0.57	0.57	< 0.6 mL/min/g	165 nM	8.7 h	3 days	CLint [28]: < 0.6 mL/min/g; CLint [29]: < 0.6 mL/min/g
